Measured values published in PMC6476708 (Psychopharmacology, 2018).

How the values were obtained:
[1] = test system: DAT; conditions: 100 μM drug; ref Dolan et al. (2018); cited from earlier work
[2] = biological target: T1, human SERT (Homo sapiens, UniProt P31645); assay: Uptake inhibition in HEK-293 cells expressing human SERT; format: cell-based
[3] = biological target: T2, human DAT (Homo sapiens, UniProt Q01959); assay: Efflux; format: cell-based; conditions: HEK-293 human DAT, 10 μM drug, with or without 10 μM monensin
T2 sequence (Q01959 whole entry): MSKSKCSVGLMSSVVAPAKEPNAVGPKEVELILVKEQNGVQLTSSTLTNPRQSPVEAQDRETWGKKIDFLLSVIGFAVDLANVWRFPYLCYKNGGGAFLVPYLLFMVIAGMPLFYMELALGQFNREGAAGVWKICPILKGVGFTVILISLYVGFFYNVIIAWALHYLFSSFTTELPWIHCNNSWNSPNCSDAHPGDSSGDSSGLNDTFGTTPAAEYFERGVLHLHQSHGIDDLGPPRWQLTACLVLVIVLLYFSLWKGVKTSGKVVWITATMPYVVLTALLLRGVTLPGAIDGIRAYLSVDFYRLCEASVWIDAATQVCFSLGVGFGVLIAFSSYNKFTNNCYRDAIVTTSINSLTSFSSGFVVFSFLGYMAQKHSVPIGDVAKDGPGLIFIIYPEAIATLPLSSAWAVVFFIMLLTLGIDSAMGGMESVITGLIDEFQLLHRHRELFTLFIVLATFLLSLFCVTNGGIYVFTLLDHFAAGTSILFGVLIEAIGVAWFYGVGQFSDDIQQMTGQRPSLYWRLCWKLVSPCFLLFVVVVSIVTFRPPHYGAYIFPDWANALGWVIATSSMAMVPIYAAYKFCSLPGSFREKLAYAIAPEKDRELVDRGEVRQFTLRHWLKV

[4] = biological target: T3, SERT (Rattus norvegicus, UniProt P31652); assay: Release of [3H]5-HT from rat brain synaptosomes; format: biochemical
T3 sequence (P31652 whole entry): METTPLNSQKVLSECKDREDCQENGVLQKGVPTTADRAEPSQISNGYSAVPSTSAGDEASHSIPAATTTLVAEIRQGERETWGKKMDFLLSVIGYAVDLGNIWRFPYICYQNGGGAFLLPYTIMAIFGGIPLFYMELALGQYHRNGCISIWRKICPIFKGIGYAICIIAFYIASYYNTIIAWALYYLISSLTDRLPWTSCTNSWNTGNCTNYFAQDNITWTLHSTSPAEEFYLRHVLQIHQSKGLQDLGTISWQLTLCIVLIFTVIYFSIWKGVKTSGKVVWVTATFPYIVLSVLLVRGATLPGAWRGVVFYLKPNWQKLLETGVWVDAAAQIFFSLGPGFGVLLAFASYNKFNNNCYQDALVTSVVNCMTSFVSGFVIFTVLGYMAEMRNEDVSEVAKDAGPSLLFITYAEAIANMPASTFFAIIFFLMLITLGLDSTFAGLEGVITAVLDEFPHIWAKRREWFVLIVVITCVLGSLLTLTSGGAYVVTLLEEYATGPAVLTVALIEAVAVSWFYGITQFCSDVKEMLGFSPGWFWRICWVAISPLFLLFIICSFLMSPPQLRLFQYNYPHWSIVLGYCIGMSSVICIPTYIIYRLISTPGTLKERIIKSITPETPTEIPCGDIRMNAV

[5] = biological target: T1, human SERT; assay: Efflux; format: cell-based; conditions: HEK-293 human SERT; for [3H]5-HT efflux at SERT: 10 μM drug; for effect of monensin on drug-evoked [3H]5-HT efflux at SERT: 10 μM drug plus 10 μM monensin
Summary of the method: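 HEK-293 cells stably expressing YFP-tagged human SERT, seeded at 40,000 cells/well on poly-D-lysine-coated coverslips. Preloaded with 0.3 μM radiolabelled substrate for 20 min at 37 °C, then superfused at 25 °C, 0.7 mL/min, with Krebs Ringer HEPES (pH 7.4). Fractions collected every 2 min. After a 40-min washout baseline, 10 μM test compound was added alone or with 10 μM monensin. Cells were lysed in 1% SDS and counted by scintillation. Analysis: two-way ANOVA with Tukey; n=3, triplicate.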

[6] = biological target: T2, human DAT; assay: Uptake inhibition in HEK-293 cells expressing human DAT; format: cell-based
[7] = biological target: T2, human DAT; assay: Transporter-mediated ionic currents, whole cell patch clamp, HEK-293 human DAT; format: cell-based; conditions: voltage clamped to −60 mV, 300 nM to 300 μM
Summary of the method: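 HEK-293 cells stably expressing human DAT were seeded at low density 24 h before recording. Whole-cell voltage clamp was held at −60 mV, with K-gluconate/EGTA pipette solution (pH 7.2) and NaCl/glucose HEPES bath (pH 7.4). Test compound (300 nM–300 μM) was applied by rapid superfusion. Passive holding currents were subtracted, traces low-pass filtered at 100 Hz, and currents normalised to 10 μM endogenous substrate. One-way ANOVA; n=3.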

[8] = biological target: T4, DAT (Rattus norvegicus, UniProt P23977); assay: Uptake inhibition of [3H]dopamine in rat brain synaptosomes; format: biochemical; conditions: for DAT/SERT ratio ([DAT IC50]^−1/[SERT IC50]^−1): synaptosome uptake assays, higher value indicates greater DAT-selectivity
T4 sequence (P23977 whole entry): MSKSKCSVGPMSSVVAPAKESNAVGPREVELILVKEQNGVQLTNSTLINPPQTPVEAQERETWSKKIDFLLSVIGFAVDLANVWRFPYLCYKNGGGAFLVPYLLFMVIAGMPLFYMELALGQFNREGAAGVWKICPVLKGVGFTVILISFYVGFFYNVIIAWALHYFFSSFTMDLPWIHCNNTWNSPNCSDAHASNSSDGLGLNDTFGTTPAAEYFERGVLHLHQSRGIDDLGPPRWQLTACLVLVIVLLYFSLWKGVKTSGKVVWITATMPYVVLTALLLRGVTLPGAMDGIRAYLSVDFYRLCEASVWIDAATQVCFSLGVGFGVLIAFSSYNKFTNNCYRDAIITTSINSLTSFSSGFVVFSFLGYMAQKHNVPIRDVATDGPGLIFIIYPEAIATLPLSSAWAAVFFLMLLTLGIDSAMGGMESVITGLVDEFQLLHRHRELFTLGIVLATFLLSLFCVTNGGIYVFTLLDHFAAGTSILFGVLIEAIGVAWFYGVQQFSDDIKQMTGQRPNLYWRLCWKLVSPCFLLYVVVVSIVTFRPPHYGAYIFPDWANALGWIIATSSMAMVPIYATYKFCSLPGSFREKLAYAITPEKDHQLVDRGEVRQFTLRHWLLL

[9] = biological target: T4, DAT; assay: Release of [3H]MPP+ from rat brain synaptosomes; format: biochemical; conditions: 0.1 nM to 10 μM
Summary of the method: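 Crude synaptosomes were prepared from rat caudate: homogenized in ice-cold 10% sucrose, spun at 1000 g for 10 min, supernatant kept. They were preloaded for 1 h with 9 nM [3H]MPP+ in Krebs-phosphate buffer; all buffers contained 1 μM reserpine. Test compound was applied at 0.1 nM–10 μM in triplicate. Release was stopped by vacuum filtration and counted by scintillation. EC50 was derived by nonlinear regression; n=3.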

[10] = test system: extracellular dopamine and 5-HT in nucleus accumbens; assay: In vivo microdialysis in the nucleus accumbens of conscious rats; conditions: rat nucleus accumbens dialysate
Summary of the method: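 Male Sprague-Dawley rats (300–400 g) were implanted under ketamine/xylazine with a jugular catheter and a nucleus accumbens guide cannula, then recovered ≥1 week. Probes were perfused with Ringer's at 0.6 μL/min, and 20-min dialysates were assayed for dopamine and 5-HT by HPLC-ECD. After three stable baselines, rats received 1 mg/kg i.v. at time zero, then 3 mg/kg at 60 min; controls received saline 1 mL/kg. Data are % of baseline; N=6–7/group; two-way ANOVA, Bonferroni.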

[11] = test system: motor activity; assay: Motor activity and stereotypy; format: in vivo, rat; conditions: rats, 1 and 3 mg/kg i.v.; for motor activity (forward locomotion): compared to saline
Summary of the method: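 Conscious, tethered male Sprague-Dawley rats were acclimated overnight in photobeam arenas and tracked for forward locomotion and stereotypy during microdialysis. Dosing was i.v. via jugular catheter: 1 mg/kg at time zero, then 3 mg/kg 60 min later; saline controls received 1 mL/kg on the same schedule. Data are % of basal preinjection values; N=6–7/group; two-way ANOVA (treatment × time) with Bonferroni tests against saline.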

[12] = biological target: T1, human SERT; assay: Transporter-mediated ionic currents, whole cell patch clamp, HEK-293 human SERT; format: cell-based; conditions: voltage clamped to −60 mV, 300 nM to 300 μM
[13] = test system: DAT and SERT; conditions: HEK-293 cells, uptake inhibition; ref Simmler et al. 2013; 2014; cited from earlier work
[14] = biological target: T3, SERT; assay: Uptake inhibition of [3H]5-HT in rat brain synaptosomes; format: biochemical
[15] = 3 mg/kg i.v. given 60 min after 1 mg/kg

T1 sequence (P31645 whole entry): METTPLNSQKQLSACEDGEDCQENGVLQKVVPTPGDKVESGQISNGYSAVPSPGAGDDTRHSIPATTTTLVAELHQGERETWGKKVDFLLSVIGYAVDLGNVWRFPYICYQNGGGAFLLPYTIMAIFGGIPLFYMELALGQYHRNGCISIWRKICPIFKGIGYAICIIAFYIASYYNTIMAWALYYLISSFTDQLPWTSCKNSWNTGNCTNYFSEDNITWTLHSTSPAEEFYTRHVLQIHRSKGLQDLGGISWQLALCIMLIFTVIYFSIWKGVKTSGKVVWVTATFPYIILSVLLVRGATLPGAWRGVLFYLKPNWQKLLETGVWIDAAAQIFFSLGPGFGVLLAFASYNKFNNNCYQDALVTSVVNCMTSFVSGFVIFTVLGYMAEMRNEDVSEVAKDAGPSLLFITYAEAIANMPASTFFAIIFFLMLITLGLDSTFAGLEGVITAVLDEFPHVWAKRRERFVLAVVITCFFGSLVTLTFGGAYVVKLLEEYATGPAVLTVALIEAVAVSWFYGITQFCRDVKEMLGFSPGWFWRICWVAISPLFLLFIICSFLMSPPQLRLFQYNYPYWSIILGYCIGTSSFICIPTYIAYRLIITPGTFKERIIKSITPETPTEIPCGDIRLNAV

SMILES	drug-induced current at DAT as fraction of current induced by dopamine [1]	IC50 [2]	[3H]MPP+ efflux at DAT [3]	EC50 [4]	[3H]5-HT efflux at SERT [5]	effect of monensin on drug-evoked [3H]5-HT efflux at SERT [5]	IC50 [6]	transporter-mediated currents at DAT [7]	IC50 [8]	DAT/SERT ratio ([DAT IC50]^−1/[SERT IC50]^−1) [8]	release of [3H]MPP+ at DAT [9]	extracellular 5-HT levels increase ([10]; 1 mg/kg i.v.)	extracellular dopamine levels above baseline ([10]; 1 mg/kg i.v.)	extracellular 5-HT levels increase [10, 15]	extracellular dopamine levels increase [10, 15]	motor activity (forward locomotion) [11]	SERT-mediated inward currents [12]	DAT/SERT ratio [13]	IC50 [14]	also measured
CCCC(NC)C(=O)c1ccc2c(c1)OCO2 (stereo not shown) [pentylone, 1-(1,3-benzodioxol-5-yl)-2-(methylamino)pentan-1-one]	< 20%	11.7 ± 0.5 µM	neither butylone nor pentylone evoked [^3H]MPP^+ efflux at DAT	1.03 ± 0.18 µM	evoked [^3H]5-HT efflux at SERT	markedly enhanced	0.31 ± 0.07 µM	no discernable currents	0.12 ± 0.01 µM	11.4	failed to produce efficacious release	no effect	2 fold	3 fold	about 3.5 fold	increased motor activity	dose-related induction of SERT-mediated inward currents	6.2	1.36 ± 0.1 µM	efficacy of SERT-mediated release ([4]; rat brain synaptosomes, [3H]5-HT release): 48 % of Emax; stereotypy (repetitive movements) ([11]; post hoc tests vs saline): increased stereotypy
CCC(NC)C(=O)c1ccc2c(c1)OCO2 (stereo not shown) [butylone, 1-(1,3-Benzodioxol-5-yl)-2-(methylamino)butan-1-one]	< 20%	24.4 ± 2 µM	neither butylone nor pentylone evoked [^3H]MPP^+ efflux at DAT	0.33 ± 0.04 µM	evoked [^3H]5-HT efflux at SERT	markedly enhanced	1.44 ± 0.1 µM	no discernable currents	0.4 ± 0.02 µM	3.6	failed to produce efficacious release	3 fold	2 fold	~7 fold	about 3.5 fold	increased motor activity	dose-related induction of SERT-mediated inward currents	2.1	1.43 ± 0.16 µM	
